B1: tRNA (parent)
chain: GUUCCGUUGGCGUAAUGGUAACGCGUCUCCCUCCUAAGGAGAAGACUGCGGGUUCGAGUCCCGUACGGAACG

Variants of: B1
Assay: yeast fitness, log relative to wild type (ln ratio); higher = fitter; tRNA-Arg(CCU), competitive growth, 37 C, 1 M NaCl
Method in brief: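 Fitness is the natural log of each genotype's generations divided by the wild type's. Generations were derived as OD-scaled log2 output/input frequency from 125 bp paired-end Illumina counts, weighting replicates by inverse variance. Pools of the tRNA-Arg(CCU) variant library, on a HIS3 centromeric plasmid in BY4742 lacking the chromosomal gene, grew ~6.5 generations (~26.5 h) in SC-HIS 1M NaCl at 37 °C after 4 generations in SC-HIS at 30 °C.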

Variant	yeast fitness (ln)
U2C A43C C46U C66U C71U	-0.19
U2C A43C C66A A70U C71U	-0.275
G1A U2G G6U C66U	-0.203
U2C C27U C66A A70U C71U	-0.222
U2C A43C C46U C66A	0.0909
U2C A43C C46U C66U	-0.0687
G1A U2G G6U C46U A70U C71U	-0.511
U2C C46U C66U A69G C71U	-0.145
U2C A43C A69G A70U C71U	-0.32
U2C A43C C66U A69G A70G	-0.169
U2C A43C C66U A69G A70U	-0.263
U2C C46U C66A C71U	-0.0793
G1A U2G G6U C46U A69G A70G C71U	-0.309
U2C C46U C66U A69G A70G	-0.02
U2C C46U C66U A69G A70U	-0.0518
U2C C27U A69G A70U C71U	-0.278
G1A U2G G6U C66A A69G A70U	-0.293
G1A U2G G6U C66U A69G A70G C71U	-0.529
U2C C27U A43C C46U A69G A70G C71U	-0.0222
U2C C27U A43C C66A A70G	-0.0848
U2C C27U A43C C66A A70U	-0.145
U2C C27U A70U C71U	-0.104
U2C A43C C71U	-0.168
G1A U2G G6U C66U A69G A70U	-0.386

Variant	yeast fitness (ln)
U2C C27U C46U A69G A70U C71U	-0.216
U2C A43C A69G A70G C71U	-0.0143
G1A U2G G6U C71U	-0.196
U2C C46U C66A A70U C71U	-0.0668
U2C A43C A70G C71U	-0.0158
U2C C66U A69G A70G	-0.0264
G1A U2G G6U C66A A70U	-0.329
U2C C27U A43C C66U A70U C71U	-0.343
U2C C27U A43C C46U C66U A70U C71U	-0.324
U2C A43C C46U A69G C71U	-0.0944
G1A U2G G6U C27U C66A A69G A70U C71U	-0.404
G1A U2G G6U C46U C66U A69G C71U	-0.466
U2C A43C C46U C66A A70G C71U	-0.0245
U2C C46U A69G A70U C71U	-0.169
G1A U2G G6U C27U C66U A69G A70G	-0.333
G1A U2G G6U C27U C66U A69G A70U	-0.307
U2C C27U A43C C66U A69G A70G C71U	-0.288
G1A U2G G6U C27U C66U A70G C71U	-0.325
U2C C27U A43C C66A A69G A70U C71U	-0.443
U2C A69G A70G C71U	-0.0131
U2C C27U A43C C46U C66A A69G A70U C71U	-0.472
U2C C27U A43C A70U C71U	-0.172
U2C C66A A70U	-0.0514
U2C C66A A70G	-0.11

Variant	yeast fitness (ln)
U2C C27U A43C C66U C71U	-0.311
U2C C27U A69G A70G C71U	-0.0353
U2C C27U C71U	-0.273
G1A U2G G6U C27U C66U A69G C71U	-0.425
U2C A43C C46U C66U A69G A70U	-0.191
U2C A43C C46U C66U A69G A70G	-0.0788
G1A U2G G6U C66A A69G A70U C71U	-0.335
U2C C27U A43C C46U C66U A69G A70G C71U	-0.216
U2C C27U A43C C46U A69G A70U	-0.169
U2C C27U A43C C46U A69G A70G	-0.0239
U2C A43C C46U C66A A69G A70U C71U	-0.374
U2C C27U A43C C66U A69G C71U	-0.388
U2C C46U C66A A70G C71U	-0.168
G1A U2G G6U C27U C66A A70G C71U	-0.287
U2C C27U A43C C46U C66U C71U	-0.174
U2C A43C C66A A70U	-0.0829
U2C A43C C66A A70G	-0.0552
U2C A43C C46U A69G A70U C71U	-0.307
U2C C27U C46U C66A A69G A70G	-0.227
U2C C27U C46U C66A A69G A70U	-0.114
U2C A69G C71U	-0.158
U2C C27U C66U C71U	-0.177
U2C A43C C66U A70G C71U	-0.346
U2C A43C C66A	-0.0546

Variant	yeast fitness (ln)
U2C A43C C66U	-0.0874
G1A U2G G6U C27U C66A A70U	-0.27
G1A U2G G6U C27U C66A A70G	-0.268
G1A U2G G6U C46U C66U C71U	-0.257
U2C A43C C66A A69G A70G C71U	-0.168
G1A U2G G6U C66U A69G C71U	-0.375
U2C C27U A43C C46U C66A A70U C71U	-0.269
G1A U2G G6U C27U C46U C66U C71U	-0.285
U2C C27U C46U A70G	-0.0268
U2C C27U C46U A70U	-0.0474
U2C A70U C71U	-0.0765
U2C C27U C46U A70U C71U	-0.09
G1A U2G G6U C46U C66U A70G	-0.238
G1A U2G G6U C46U C66U A70U	-0.184
U2C C27U A43C C46U C71U	-0.0612
U2C A43C A69G	-0.0815
U2C C27U C46U C66U A69G A70U C71U	-0.411
U2C C27U A43C C66A A69G A70G C71U	-0.328
U2C C27U C46U C66A	-0.143
U2C C27U C46U C66U	-0.0297
U2C C27U C46U C66A A69G A70G C71U	-0.106
U2C C27U C66A A70G C71U	-0.157
U2C C27U A43C A69G A70G C71U	-0.0704
U2C C27U A70G C71U	-0.0321

Variant	yeast fitness (ln)
U2C A43C C46U C66U A69G A70U C71U	-0.39
U2C A43C C66U C71U	-0.24
U2C C27U A43C C46U C66A A69G A70G C71U	-0.15
G1A U2G G6U C66A C71U	-0.193
U2C C27U A43C C46U A69G A70U C71U	-0.307
U2C C27U C66U A69G A70U C71U	-0.453
U2C A69G	-0.0379
U2C C27U A43C C46U	-0.0298
U2C A43C C46U C66A A70U C71U	-0.169
G1A U2G G6U C46U C71U	-0.251
G1A U2G G6U C46U C66A A70U	-0.234
G1A U2G G6U C46U C66A A70G	-0.258
U2C A43C A69G A70G	-0.0256
U2C A43C A69G A70U	-0.235
G1A U2G G6U C46U C66A A69G A70G C71U	-0.416
G1A U2G G6U C27U C46U C66A A70G	-0.148
G1A U2G G6U C27U C46U C66A A70U	-0.322
G1A U2G G6U C27U C46U C66U A70G C71U	-0.307
U2C C27U C46U C66U A69G C71U	-0.243
G1A U2G G6U C46U C66U A70G C71U	-0.216
G1A U2G G6U C46U C66A A70U C71U	0.00484
U2C C27U C46U	-0.0168
U2C C27U A69G C71U	-0.102
U2C C27U C66A A70U	-0.0861

Variant	yeast fitness (ln)
U2C C27U C66A A70G	-0.105
G1A U2G G6U C46U C66U A70U C71U	-0.722
U2C C27U C66U A70G C71U	-0.172
U2C C66A	0.0749
U2C C66U	-0.207
U2C C27U A43C C46U C66U A70G	-0.0949
U2C C27U A43C C46U C66U A70U	-0.115
G1A U2G G6U C46U	-0.0886
U2C C46U A69G C71U	-0.131
G1A U2G G6U C46U C66U A69G A70U C71U	-0.441
U2C C27U A43C A70G C71U	-0.0236
U2C C27U A43C C66U A69G A70U	-0.439
U2C C27U A43C C66U A69G A70G	-0.332
G1A U2G G6U C27U C66U	-0.38
U2C C27U A43C A69G C71U	-0.144
U2C C46U C66U A70G C71U	-0.00524
G1A U2G G6U C27U C66A C71U	-0.273
U2C C46U A69G A70U	-0.0822
U2C C46U A69G A70G	-0.016
U2C C27U A43C C66U A70U	-0.135
U2C C27U A43C C66U A70G	-0.232
U2C A43C C46U A69G	-0.182
U2C C27U C46U C66A A70U C71U	-0.134
U2C C27U C66U A69G A70G C71U	-0.529

Variant	yeast fitness (ln)
U2C A43C C46U	0.00393
G1A U2G G6U C27U C66U A69G A70U C71U	-0.407
U2C C46U C66U A70G	0.0022
U2C C46U C66U A70U	-0.2
U2C C27U A43C C66A A70U C71U	-0.319
U2C C66A A69G A70U C71U	-0.496
G1A U2G G6U C46U A70G C71U	-0.257
U2C C66A A70U C71U	-0.0799
U2C C46U A70G C71U	-0.00238
U2C C27U A43C	-0.0586
U2C C27U C46U C66U A70G	-0.04
U2C C27U C46U C66U A70U	-0.0783
U2C C27U C46U C66U A70U C71U	-0.199
G1A U2G G6U C66A A70G C71U	-0.525
U2C C27U A43C C66U A70G C71U	-0.207
G1A U2G G6U C27U C46U C66A A69G A70G C71U	-0.417
U2C C66A A69G A70G C71U	-0.105
U2C C46U C66A	-0.0347
U2C C46U C66U	-0.171
U2C C27U C46U C66A A70G C71U	-0.181
G1A U2G G6U C27U C46U C71U	-0.259
U2C C27U A43C C46U C66U A69G A70U C71U	-0.46
U2C C27U A43C A69G A70U C71U	-0.266
